# Test results as given in ChEMBL document CHEMBL1153639, “A facile synthesis and antimycobacterial evaluation of novel spiro-pyrido-pyrrolizines and pyrrolidines” (2009).
# Tested on: Mycobacterium tuberculosis
# Experiment: Antimycobacterial against multidrug resistant Mycobacterium tuberculosis by agar dilution method
# Type: functional
# How it was run: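 Strain was an MDR-TB clinical isolate resistant to isoniazid and rifampicin, among other drugs. MIC read by agar dilution, run in triplicate.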
row,Compound,MIC
1,CN1CCC(=O)[C@]2(C1)[C@@H](c1ccc(Cl)cc1Cl)[C@@H]1CCCN1[C@@]21C(=O)Nc2ccccc21,1.66 µM
2,NNC(=O)c1ccncc1 [ISONIAZID],11.4 µM
3,CC[C@@H](CO)NCCN[C@@H](CC)CO [ETHAMBUTOL],61.2 µM
4,NC(=O)c1cnccn1 [PYRAZINAMIDE],406 µM
5,CN1CCC(=O)[C@]2(C1)[C@@H](c1ccc(Cl)cc1Cl)CN(C)[C@@]21C(=O)Nc2ccccc21,0.88 µM
6,CN1CCC(=O)[C@]2(C1)[C@@H](c1ccccc1Cl)[C@@H]1CCCN1[C@@]21C(=O)Nc2ccccc21,3.58 µM
